Data set [1] has as its system Mycobacterium tuberculosis. The experiment in a line: Binding affinity to Mycobacterium tuberculosis InhA:NAD+ complex expressed in Escherichia coli BL21(DE3)pLysS assessed as residence time.
Data set [2] is described as follows: Octanol-phosphate buffer partition coefficient, log D of the compound at pH 7.4. It is filed as physicochemical. The settings on record: octanol/water. The method, boiled down:
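Partitioning between octanol and pH 7.4 phosphate buffer, with the carbon-11 radiolabel used to report drug concentration in each phase.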

Data set [3] is described as follows: Plasma protein binding in baboon after 10 mins. The settings on record: papio anubis. In kind it is ADME, cell-free.
The subject of another data set is Brain. The experiment in a line: Drug uptake in iv dosed baboon brain measured over 15 to 90 mins by PET image analysis. In kind it is ADME, organism-based. The settings on record: papio anubis, in vivo. The essentials: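 Baboon PET after i.v. radiolabelled drug, with images acquired for 90 min. Dose-corrected coronal images were summed over 15–90 min. Time-activity curves came from manually drawn regions of interest.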

Data set [4] deals with Spleen. The experiment in a line: Drug uptake in mouse spleen pretreated with unlabelled compound for 1 hr followed by radiolabeled compound treatment measured after 20 mins by PET image analysis. The settings on record: in vivo. It is filed as ADME, tissue-based. The method, boiled down: (§1)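 Mice received a 200 mg/kg predose of unlabelled compound 1 h before [11C]-tracer injection. Tissue radioactivity was read 20 min after the tracer and given as % injected dose/gram, mean ± SD of three animals.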

Data set [5] has as its system Lung. The experiment in a line: Drug uptake in mouse lung pretreated with unlabelled compound for 1 hr followed by radiolabeled compound treatment measured after 20 mins by PET image analysis. In kind it is ADME, tissue-based. The settings on record: in vivo. The essentials:
as §1

A short description of data set [6]: Drug uptake in iv dosed baboon heart measured over 90 mins by PET image analysis. In kind it is ADME, organism-based. The settings on record: papio anubis, in vivo, 1.5 h. The method, boiled down: (§2)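 Dynamic PET scan of baboons over 90 min after i.v. [11C]-labelled radiotracer. Peripheral organ time-activity curves were derived from regions of interest drawn manually on the images.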

Data set [7] can be described thus: Drug uptake in iv dosed baboon lung measured over 90 mins by PET image analysis. The settings on record: papio anubis, in vivo, 1.5 h. It is filed as ADME, organism-based. The essentials: as §2
A short description of data set [8]: Drug uptake in iv dosed baboon blood measured over 90 mins by PET image analysis. It is filed as ADME, organism-based. The settings on record: papio anubis, in vivo, 1.5 h. The method, boiled down: as §2
Data set [9] can be described thus: Drug uptake in iv dosed baboon liver measured over 90 mins by PET image analysis. In kind it is ADME, organism-based. The settings on record: papio anubis, in vivo, 1.5 h. The method, boiled down:
as §2

Data set [10] can be described thus: Drug uptake in iv dosed baboon kidney measured over 90 mins by PET image analysis. In kind it is ADME, organism-based. The settings on record: papio anubis, in vivo, 1.5 h. The method, boiled down: as §2
The nature of data set [11]: Drug uptake in iv dosed baboon spleen measured over 90 mins by PET image analysis. In kind it is ADME, organism-based. The settings on record: papio anubis, in vivo, 1.5 h. The essentials:
as §2

Data set [12] in a line: Drug uptake in iv dosed baboon gallbladder measured over 90 to 120 mins by PET image analysis. The settings on record: papio anubis, in vivo. It is filed as ADME, organism-based, Gall bladder.
The subject of data set [13] is Spleen. The experiment in a line: Drug uptake in mouse spleen measured at 20 mins. It is filed as ADME, tissue-based. The settings on record: in vivo. The essentials: (§3)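 Healthy mice were injected with [11C]-labelled tracer. Tissue radioactivity was measured at 20, 40 and 60 min post-injection and expressed as % injected dose/gram. Values are mean ± SD of three animals.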

Data set [14] has as its system Spleen. The experiment in a line: Drug uptake in mouse spleen measured at 40 mins. In kind it is ADME, tissue-based. The settings on record: in vivo. The essentials: as §3
The test system of data set [15] is Spleen. The experiment in a line: Drug uptake in mouse spleen measured at 60 mins. In kind it is ADME, tissue-based. The settings on record: in vivo, 1 h. The method, boiled down:
as §3

The subject of data set [16] is Kidney. The experiment in a line: Drug uptake in mouse kidney measured at 20 mins. It is filed as ADME, tissue-based. The settings on record: in vivo. The essentials:
as §3

For data set [17], the system named is Kidney. The experiment in a line: Drug uptake in mouse kidney measured at 40 mins. In kind it is ADME, tissue-based. The settings on record: in vivo. The method, boiled down:
as §3

Data set [18] has as its system Kidney. Kind of data set: Drug uptake in mouse kidney measured at 60 mins. It is filed as ADME, tissue-based. The settings on record: in vivo, 1 h. The essentials:
as §3

The subject of data set [19] is Liver. The experiment in a line: Drug uptake in mouse liver measured at 40 mins. In kind it is ADME, tissue-based. The settings on record: in vivo. The method, boiled down: as §3
In data set [20] the test system is Liver. The experiment in a line: Drug uptake in mouse liver measured at 60 mins. It is filed as ADME, tissue-based. The settings on record: in vivo, 1 h. The essentials: as §3
Data set [21] has as its system Lung. Kind of data set: Drug uptake in mouse lung measured at 20 mins. It is filed as ADME, tissue-based. The settings on record: in vivo. The method, boiled down: as §3
Data set [22] has as its system Lung. Kind of data set: Drug uptake in mouse lung measured at 40 mins. In kind it is ADME, tissue-based. The settings on record: in vivo. The method, boiled down: as §3
In data set [23] the test system is Lung. Kind of data set: Drug uptake in mouse lung measured at 60 mins. In kind it is ADME, tissue-based. The settings on record: in vivo, 1 h. The essentials:
as §3

In data set [24] the test system is Blood. Kind of data set: Drug uptake in mouse blood measured at 20 mins. It is filed as ADME, tissue-based. The essentials: as §3
The test system of data set [25] is Blood. Kind of data set: Drug uptake in mouse blood measured at 40 mins. In kind it is ADME, tissue-based. The method, boiled down: as §3
For data set [26], the system named is Blood. Kind of data set: Drug uptake in mouse blood measured at 60 mins. It is filed as ADME, tissue-based. The settings on record: 1 h. The essentials: as §3
Data set [27] has as its system Mycobacterium tuberculosis. The experiment in a line: Binding affinity to Mycobacterium tuberculosis InhA assessed as residence time.

With `CCCCCCc1ccc(Oc2ccccc2C)c(O)c1`, the TIME in data set [1] came out at 0.4 h. In [2], the pH-dependent lipophilicity (logD) (as a rule, lipophilicity at a set pH, counting ionised and neutral species) was determined as 3.65. Besides, the PPB in data set [3] is 99.76%.
Consider `CCCCCCc1ccc(Oc2ccccc2[11C]#N)c(O)c1`, for which the Drug uptake entry in the data set with Brain is “Active”.
For `CCCCCCc1ccc(Oc2ccccc2[11CH3])c(O)c1`, the Drug uptake entry was “Active” in the data set with Spleen [4]; “Active” in the data set with Lung [5]; “Not Active” in data set [6]; “Not Active” in data set [7]; “Not Active” in [8]; “Active” in [9]. For the same compound, the Drug uptake entry in data set [10] is “Active”; in data set [11], “Active”; in data set [12], “Active”; with Brain, “Active”; in the data set on Spleen [13], 1.82 %ID/cc; in the data set on Spleen [14] it was 0.93 %ID/cc. Besides, the Drug uptake in the data set with Spleen [15] is 0.21 %ID/cc; in the data set with Kidney [16] it was 2.21 %ID/cc; in the data set on Kidney [17] it was 1.45 %ID/cc; with Kidney [18] it was 0.31 %ID/cc; in the data set on Liver [19] it was 15.7 %ID/cc; in the data set with Liver [20], 14.09 %ID/cc. In addition, the Drug uptake with Lung [21] was 1.36 %ID/cc; with Lung [22] it was 1.26 %ID/cc; with Lung [23], 1.35 %ID/cc; in the data set on Blood [24], 1.7 %ID/cc; in the data set with Blood [25], 1.46 %ID/cc; with Blood [26], 0.55 %ID/cc.
For `NC(=O)C1=CN([C@@H]2O[C@H](COP(=O)(O)OP(=O)(O)OC[C@H]3O[C@@H](n4cnc5c(N)ncnc54)[C@H](O)[C@@H]3O)[C@@H](O)[C@H]2O)C=C[C@@H]1C(=O)c1ccncc1`, the TIME in data set [27] stood at 1 h.

The values above are taken from ChEMBL document CHEMBL3632514, “Radiolabelling and positron emission tomography of PT70, a time-dependent inhibitor of InhA, the Mycobacterium tuberculosis enoyl-ACP reductase” (Bioorg Med Chem Lett, 2015).
